# Screens deposited in PubChem by Johns Hopkins Ion Channel Center.
# hERG protect – hERG (human) protection from proarrhythmic block; 310,000 compounds, 0.51% hits; activation (rescue from dofetilide block), less the hit threshold, % at 10 µM; Q12809; CHO-hERG, FluxOR thallium flux, dofetilide IC70 present;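 active means activation above the mean of controls blocked by dofetilide plus 5 SD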;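 further: thallium influx through hERG after potassium depolarization seen as dye fluorescence rise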
# Kir21 inh – blocks the mouse Kir2.1 inward-rectifier potassium channel; AID 1672; HEK293-Kir2.1, FluxOR thallium flux fluorescence; hits give low values; B-score at 10 µM; P35561; 310,000 compounds, 0.85% hits;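 active means fluorescence ratio B-score at or below minus 3 SD of library scores, with starting-brightness B-score within 2 SD, cut at about -4.2 in these data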;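 further: channel flux triggered by added potassium and thallium sulfate stimulus; B-score of peak minus minimum fluorescence over baseline after thallium stimulus; more negative B-score means stronger Kir2.1 block with less thallium influx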
# KCNQ1 inh – blocks the human KCNQ1 potassium channel | P51787 | CHO-K1 KCNQ1, FluxOR thallium flux fluorescence; hits give high values | B-score at 10 µM | 310,000 compounds, 1.3% hits | AID 2642;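 active means compounds whose thallium flux B-score, printed positive for inhibition, exceeds three library SD while starting fluorescence stays within three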;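 further: channel opened by potassium depolarization with thallium stimulus after 20 min compound exposure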
# Target sequence (P51787 whole entry, looked up): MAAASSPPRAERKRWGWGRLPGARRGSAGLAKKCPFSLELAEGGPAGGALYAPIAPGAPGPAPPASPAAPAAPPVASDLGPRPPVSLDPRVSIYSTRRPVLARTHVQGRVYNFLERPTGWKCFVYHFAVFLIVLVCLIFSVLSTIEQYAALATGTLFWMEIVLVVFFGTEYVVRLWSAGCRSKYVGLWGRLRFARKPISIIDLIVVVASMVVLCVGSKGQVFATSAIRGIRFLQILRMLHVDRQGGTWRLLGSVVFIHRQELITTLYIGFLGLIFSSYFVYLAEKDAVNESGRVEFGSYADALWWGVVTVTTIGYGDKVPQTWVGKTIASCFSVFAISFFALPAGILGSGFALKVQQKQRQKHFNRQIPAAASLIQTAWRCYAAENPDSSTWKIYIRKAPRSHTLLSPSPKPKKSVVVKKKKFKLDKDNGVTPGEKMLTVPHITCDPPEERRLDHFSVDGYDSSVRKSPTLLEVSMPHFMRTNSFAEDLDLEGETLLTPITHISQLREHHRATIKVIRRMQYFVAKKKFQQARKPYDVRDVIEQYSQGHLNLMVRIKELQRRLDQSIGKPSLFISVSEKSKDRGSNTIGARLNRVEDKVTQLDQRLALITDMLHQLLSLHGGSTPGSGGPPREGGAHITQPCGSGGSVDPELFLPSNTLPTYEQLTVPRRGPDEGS
# KCNK9 block – blocks the human KCNK9 two-pore domain potassium channel; Q9NPC2; 310,000 compounds, 1.2% hits; B-score at 10 µM; AID 488922; HEK293 KCNK9, FluxOR thallium flux fluorescence; hits give low values;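 active means ratio B-score over 3 SD below the library mean, with starting fluorescence within 5 SD of its mean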;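 further: negative B-score means less thallium flux so channel inhibition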
# KCNK3 inh – human KCNK3 channel inhibition, primary screen. 340,000 compounds, 0.84% hits. B-score at 10 µM. CHO-KCNK3 thallium flux, FluxOR fluorescence; hits give low values. O14649;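 active means B-score under library mean minus 4 SD, starting fluorescence ratio at most library mean plus 5 SD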;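 further: more negative B-score means stronger inhibition of thallium flux through KCNK3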
# KCNQ1 act – potentiates or activates the human KCNQ1 potassium channel | P51787 | B-score at 10 µM | CHO-K1 KCNQ1, thallium flux FluxOR fluorescence; hits give high values | 310,000 compounds, 0.35% hits | AID 2648;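 active means fluorescence ratio B-score, a plate-corrected score, at least three library SD, with initial intensity B-score within 5 SD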
#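 Assay system: CHO-K1 cells stably expressing KCNQ1. Medium: assay buffer for compound exposure, DMSO matched across wells. Timing: 37 °C overnight plating, 90-min dark dye load, 20-min compound pretreatment. Signal: kinetic FluxOR fluorescence, 10 s baseline plus 110 s post-stimulus.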
# KCNK9 inh conf – confirmation of human KCNK9 potassium channel inhibitors | shares compounds with KCNK9 block | HEK293 KCNK9 cells, FluxOR thallium flux fluorescence | inhibition, % at 10 µM | 4,900 compounds, 43% hits;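 active means thallium signal inhibited by more than 5 SD of the compound-free buffer control wells, on both duplicate plates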;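 further: 0% = assay buffer control wells without compound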
# Kir21 sel – selectivity of KCNK9 modulators against mouse Kir2.1; shares compounds with KCNK9 block; Kir2.1 cells, FluxOR thallium flux fluorescence; inhibition, % at 10 µM; 4,900 compounds, 4% hits; AID 492993;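 active means thallium signal drop more than 5 SD beyond the mean of the no-compound control wells, seen in both duplicate plates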;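 further: signal is fluorescence rise after thallium addition divided by baseline fluorescence; plate controls were assay buffer only for no effect and full block by chlorpromazine control for full effect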
# KCNK9 uninduced – non-induced cell nonspecific activity of KCNK9 modulators. shares compounds with KCNK9 block. non-induced KCNK9-HEK293, FluxOR thallium flux. inhibition, % at 10 µM. 4,900 compounds, 40% hits. AID 492997;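 active means thallium signal drop beyond 5 SD of the untreated control mean, on both duplicate plates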;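 further: plate controls were buffer only IC0 wells for no effect and SID17386958 at its maximal inhibitory level for full effect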
# Numbers without * were called inactive; i = inactive; / = not tested or not shown. The list is not random: actives were taken first. Their share in the collection is about 3.7%.
SMILES,hERG protect,Kir21 inh,KCNQ1 inh,KCNK9 block,KCNK3 inh,KCNQ1 act,KCNK9 inh conf,Kir21 sel,KCNK9 uninduced
O=C(Cc1ccc(Cl)cc1)Nc1ccc(N2CCN(C(=O)c3ccco3)CC2)c(Cl)c1,-2,-0.2,i,-9.8*,i,i,30%*,35%*,i
Cc1cc(/C=N/Nc2ccc([N+](=O)[O-])cn2)c(C)n1-c1ccccc1,-3,0.06,i,i,i,i,/,/,/
COc1cccc(/C=N/Nc2nc(Nc3ccccc3)nc(-n3nc(C)cc3C)n2)c1O,-13,-0.45,i,-10*,i,i,43%*,i,24%*
Clc1cccc2sc(N3CCCCC3)nc12,-9,1.6,i,i,i,i,/,/,/
CC(=O)N(Cc1cccc(Br)c1)c1ccc(N2CCOCC2)c(Cl)c1,-11,-2.6,i,i,i,i,/,/,/
Cc1ccc(OCc2cc(C(=O)N3CCCC3)no2)cn1,-10,-0.86,i,i,i,i,/,/,/
COc1cc(OC)nc(Oc2ccccc2C(=O)Oc2ccc(Cl)cc2)n1,1,0,i,-9*,i,i,44%*,i,39%*
CCC(C)c1ccc(NC(=O)COc2c(F)c(F)c(C(F)(F)F)c(F)c2F)cc1 (stereo not drawn),-17,1.3,i,i,i,i,i,i,i
CCOCCCNCC(=O)NCC1CCCCC1,-14,1.1,i,i,i,i,/,/,/
COc1ccc(OCC(O)CNS(=O)(=O)c2cccs2)cc1 (stereo not drawn),-4,-0.34,i,i,i,i,/,/,/
CCCNC(=O)c1c(O)c2cccc3c2n(c1=O)CCC3,-7,0.15,i,i,i,i,/,/,/
CCn1c(=O)n(CC)c2cc(N3CCCC3)c(NC(=O)c3ccccc3OC)cc21,-13,1.6,i,-9*,i,i,42%*,i,i
C=C1CC2C(=O)N(Cc3ccccc3)C(C(=O)OCC)(C(=O)OCC)C1N2C(=O)OC(C)(C)C (stereo not drawn),-9,-1.3,i,-12*,i,i,47%*,i,37%*
O=C(CCSc1nnc(-c2ccccc2)o1)N1CCOCC1,-3,0.75,i,i,i,i,/,/,/
CCCn1c(C)cc(C(=O)COc2ccc(-c3nnco3)cc2)c1C,-3,1.1,i,i,i,i,/,/,/
Cc1sc2ncnc(NCC(c3ccco3)N(C)C)c2c1C (stereo not drawn),0,-0.8,i,i,i,i,/,/,/
Cc1ccccc1OCC(=O)OCC(=O)c1ccc[nH]1,/,/,/,/,i,/,/,/,/
O=C(Nc1ccc(CN2CCOCC2)cc1)c1ccc(Cl)cc1Cl,-2,0.04,i,i,i,i,/,/,/
Cc1cccc(CC(=O)N2CCN(C(=O)c3ccco3)CC2)c1,-5,-0.01,i,i,i,i,/,/,/
Cn1cccc1C(=O)NCc1ccc(S(N)(=O)=O)cc1,-4,1.7,i,i,i,i,/,/,/
Clc1ccc(Cn2c(-c3cccnc3Cl)nc3ccccc32)c(Cl)c1,-17,0.78,i,i,i,i,/,/,/
Cc1nnc(SCC(=O)Nc2sc3c(c2C(=O)c2ccccc2)CCCC3)s1,-8,-2,i,i,i,i,i,i,i
CC/C(C)=N\Nc1nc(-c2cc3cc(OC)ccc3oc2=O)cs1,-9,0.51,i,i,i,i,i,i,i
O=C(Nc1ccc(F)cc1)c1sccc1SCc1cccc(C(F)(F)F)c1,-9,-1.9,i,-13*,i,i,62%*,46%*,48%*
Cc1sc2nc(C3CC3)nc(SCC(=O)N3c4ccccc4CC3C)c2c1C (stereo not drawn),-16,-1.2,i,i,i,i,i,i,i
SMILES,hERG protect,Kir21 inh,KCNQ1 inh,KCNK9 block,KCNK3 inh,KCNQ1 act,KCNK9 inh conf,Kir21 sel,KCNK9 uninduced
COc1ccc(C)cc1NC(=O)C(OC(=O)c1ccc(Cl)c(S(=O)(=O)N(C)c2ccccc2)c1)c1ccccc1 (stereo not drawn),-6,-0.41,i,-9.6*,-9.8*,i,42%*,i,i
O=C(CC(Nc1ccccc1)c1ccc(F)cc1)c1ccccc1 (stereo not drawn),-14,-5.5*,i,-9.7*,i,i,60%*,i,42%*
COc1ccc(NC2CCCN(C(=O)CCOc3ccccc3)C2)cc1 (stereo not drawn),-8,-0.47,i,i,i,i,i,i,i
O=C(CN1CCN(S(=O)(=O)c2ccccc2)CC1)Nc1ccnn1C1CCCC1,/,/,/,/,i,/,/,/,/
CCC(OCC(O)CN1CCN(CCN2C(=O)c3cccc4cccc(c34)C2=O)CC1)c1ccccc1 (stereo not drawn),-18,-0.91,i,i,i,i,i,i,i
N#CC(c1ccccc1)c1ccc(C(=O)c2ccc(F)cc2)cc1 (stereo not drawn),-7,-0.21,i,-9.8*,i,i,54%*,i,36%*
CCCCNC(=O)c1onc(CSc2cccc3ccccc23)c1C(=O)O,-14,-1.5,i,i,i,i,i,i,i
CCOC(=O)N1CCC2CC1c1cc(-c3cccc(OC)c3)ccc12 (stereo not drawn),/,/,/,/,i,/,/,/,/
Cc1cc(C2(c3ccc(O)c(C)c3)OC(=O)c3ccccc32)ccc1O,-6,-2,i,-12*,i,i,55%*,i,i
CCCCN1C(=O)C2C(c3ccc(OC)cc3O)NC(CC(C)C)(C(=O)O)C2C1=O (stereo not drawn),0,-0.02,i,i,i,i,/,/,/
COc1ccc(OC)c(Nc2nc(-c3sc(NC(=O)C(C)(C)C)nc3C)cs2)c1,-15,1.6,i,-13*,i,i,46%*,i,i
